In ChEMBL document CHEMBL1122517, “2-Phenylindoles. Relationship between structure, estrogen receptor affinity, and mammary tumor inhibiting activity in the rat” (1984):

Key:
[1] = biological target: T1, Estrogen receptor (Mus musculus) (UniProt O08537+P19785); test: Uterotrophic activity in mice as uterus dry weight (mg)/body weight (g) *100 at 0.2 ug dose; assay type: functional, tissue-based
Summary of the method: (§1)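 Immature 19-day-old female NMRI mice, groups of 10. Compound dose per animal in olive oil (50 µL) sc on 3 consecutive days. Mice were killed 24 h after the last injection. Uteri were Bouin-fixed 20 h, cleaned, washed with alcoholic LiCl, and dried at 100 °C for 24 h. Effect = uterine dry weight (mg)/body weight (g) ×100; mean ± SD.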

[2] = biological target: T1, Estrogen receptor (Mus musculus); test: Uterotrophic activity in mice as uterus dry weight (mg)/body weight (g) *100 at 125 ug dose; assay type: functional, tissue-based; summary of the method: as §1
[3] = biological target: T1, Estrogen receptor (Mus musculus); test: Uterotrophic activity in mice as uterus dry weight (mg)/body weight (g) *100 at 1 ug dose; assay type: functional, tissue-based; summary of the method: as §1
[4] = biological target: T1, Estrogen receptor (Mus musculus); test: Uterotrophic activity in mice as uterus dry weight (mg)/body weight (g) *100 at 25 ug dose; assay type: functional, tissue-based; summary of the method: as §1
[5] = biological target: T1, Estrogen receptor (Mus musculus); test: Uterotrophic activity in mice as uterus dry weight (mg)/body weight (g) *100 at 5 ug dose; assay type: functional, tissue-based; summary of the method: as §1
[6] = organism: Rattus norvegicus; test: Change in DMBA-induced mammary carcinoma tumor area in rats at 2.0 mg dose; assay type: functional
Summary of the method: (§2)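 Female Sprague-Dawley rats got one 20 mg DMBA dose by gavage at 50 days old and were palpated twice weekly from day 30. Rats were randomized once tumor area exceeded 140 mm². Dose (per kg) was given sc in olive oil, once daily Monday to Thursday and doubled on Friday. Tumor area was taken from caliper measurements of two perpendicular axes, twice weekly. Change per animal is given as median % and range.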

[7] = organism: Rattus norvegicus; test: Change in DMBA-induced mammary carcinoma tumor area in rats at 0.5 mg dose; assay type: functional; summary of the method: as §2
[8] = organism: Rattus norvegicus; test: Change in body weight of DMBA-induced mammary carcinoma tumor bearing rats at 0.5 mg dose; assay type: functional
Summary of the method: (§3)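 DMBA-induced tumor-bearing Sprague-Dawley rats (20 mg DMBA by gavage at 50 days old), randomized when tumor area exceeded 140 mm². Dose per kg was given sc in olive oil, single dose daily Monday to Thursday, double dose Friday. Body weight was measured twice weekly. Read-out was % change in body weight.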

[9] = organism: Rattus norvegicus; test: Change in body weight of DMBA-induced mammary carcinoma tumor bearing rats at 2 mg dose; assay type: functional; summary of the method: as §3
[10] = organism: Rattus norvegicus; test: Change in DMBA-induced mammary carcinoma tumor area in rats at 0.5 mg dose; -100-346; assay type: functional; summary of the method: as §2
[11] = organism: Rattus norvegicus; test: Complete remission (%) of DMBA-induced mammary carcinoma tumors in rats at 0.5 mg dose; assay type: functional
Summary of the method: (§4)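 DMBA-induced tumors in Sprague-Dawley rats, entered when tumor area exceeded 140 mm². Dose per kg was given sc in olive oil, daily Monday to Thursday with a double dose Friday. Tumors were measured by calipers twice weekly. Tumor number was counted at the start of the test. Complete remission meant the tumor was no longer palpable. Partial remission meant reduction to ≤50% of initial size. New tumor appearance was recorded.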

[12] = organism: Rattus norvegicus; test: Complete remission (%) of DMBA-induced mammary carcinoma tumors in rats at 2 mg dose; assay type: functional; summary of the method: as §4
[13] = organism: Rattus norvegicus; test: Partial remission (%) of DMBA-induced mammary carcinoma tumors in rats at 2 mg dose; assay type: functional
Summary of the method: (§5)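 Female Sprague-Dawley rats, 50 days old, given a single 20 mg DMBA dose in 1 mL olive oil by gavage. Rats were palpated twice weekly from day 30, and those without tumors by day 70 were discarded. Rats were randomized once tumor area exceeded 140 mm². Drug dose was per kg in olive oil (1 mL/kg) sc, single dose Mon–Thu and double dose Fri. Tumor area (caliper, two perpendicular axes) and body weight were measured twice weekly.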

[14] = organism: Rattus norvegicus; test: Percent unchanged DMBA-induced mammary carcinoma tumors in rats at 2 mg dose; assay type: functional; summary of the method: as §5
[15] = organism: Rattus norvegicus; test: Percent unchanged DMBA-induced mammary carcinoma tumors in rats at 0.5 mg dose; assay type: functional; summary of the method: as §5
[16] = organism: Rattus norvegicus; test: Percent progressive DMBA-induced mammary carcinoma tumors in rats at 0.5 mg dose; assay type: functional; summary of the method: as §5
[17] = organism: Rattus norvegicus; test: Number of DMBA-induced mammary carcinoma tumors in rats at 0.5 mg dose; assay type: functional; summary of the method: as §4
[18] = organism: Rattus norvegicus; test: Number of DMBA-induced mammary carcinoma tumors in rats at 2 mg dose; assay type: functional; summary of the method: as §4
[19] = organism: Rattus norvegicus; test: Formation of new DMBA-induced mammary carcinoma tumors in rats at 0.5 mg dose; assay type: functional; summary of the method: as §4
[20] = organism: Rattus norvegicus; test: Formation of new DMBA-induced mammary carcinoma tumors in rats at 2 mg dose; assay type: functional; summary of the method: as §4
[21] = organism: Rattus norvegicus; test: Percent progressive DMBA-induced mammary carcinoma tumors in rats at 2 mg dose; assay type: functional; summary of the method: as §5
[22] = organism: Rattus norvegicus; test: Partial remission (%) of DMBA-induced mammary carcinoma tumors in rats at 0.5 mg dose; assay type: functional; summary of the method: as §4
[23] = organism: Rattus norvegicus; test: Change in DMBA-induced mammary carcinoma tumor area in rats at 2 mg dose; assay type: functional; summary of the method: as §2
[24] = organism: Rattus norvegicus; test: Change in DMBA-induced mammary carcinoma tumor area in rats at 2 mg dose; -100-231; assay type: functional; summary of the method: as §2
[25] = organism: Rattus norvegicus; test: Partial remission (%) of DMBA-induced mammary carcinoma tumors in rats; assay type: functional; summary of the method: as §4
[26] = biological target: T1, Estrogen receptor (Mus musculus); test: Anti-uterotrophic activity in mice as uterus dry weight (mg)/body weight (g) *100 at 125 ug dose; assay type: functional, tissue-based
Summary of the method: (§6)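 Immature female NMRI mice, 19 days old, groups of 10, given sc injections on 3 consecutive days. Each injection held 0.4 μg estrone plus the indole dose per animal, in olive oil (50 μL). Killed 24 h after the last injection. Uteri were fixed in Bouin solution, washed, and dried 24 h at 100 °C. Read-out was uterine dry weight (mg)/body weight (g) × 100, mean ± SD.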

[27] = biological target: T1, Estrogen receptor (Mus musculus); test: Anti-uterotrophic activity in mice as uterus dry weight (mg)/body weight (g) *100 at 1 ug dose; assay type: functional, tissue-based; summary of the method: as §6
[28] = biological target: T1, Estrogen receptor (Mus musculus); test: Anti-uterotrophic activity in mice as uterus dry weight (mg)/body weight (g) *100 at 25 ug dose; assay type: functional, tissue-based; summary of the method: as §6
[29] = biological target: T1, Estrogen receptor (Mus musculus); test: Anti-uterotrophic activity in mice as uterus dry weight (mg)/body weight (g) *100 at 5 ug dose; assay type: functional, tissue-based; summary of the method: as §6
[30] = biological target: T1, Estrogen receptor (Mus musculus); test: Percentage inhibition of uterotrophic activity at 125 ug dose; assay type: functional
Summary of the method: (§7)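 Antiuterotrophic test in immature 19-day-old female NMRI mice (n=10), dosed sc on 3 consecutive days with 0.4 µg estrone per animal per day plus compound in olive oil. Uterine dry weight/body weight ×100 was read 24 h after the last dose. Inhibition % = 100 − [(E_S,T − E_V)/(E_S − E_V)]×100.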

[31] = biological target: T1, Estrogen receptor (Mus musculus); test: Percentage inhibition of uterotrophic activity at 5 ug dose; assay type: functional; summary of the method: as §7
[32] = biological target: T1, Estrogen receptor (Mus musculus); test: Percentage inhibition of uterotrophic activity at 25 ug dose; assay type: functional; summary of the method: as §7
[33] = biological target: T1, Estrogen receptor (Mus musculus); test: Percentage inhibition of uterotrophic activity at 1 ug dose; assay type: functional; summary of the method: as §7
[34] = organism: Rattus norvegicus; test: Change in DMBA-induced mammary carcinoma tumor area in rats at 4 mg dose; assay type: functional; summary of the method: as §2
[35] = organism: Rattus norvegicus; test: Change in DMBA-induced mammary carcinoma tumor area in rats at 4 mg dose; -100-47; assay type: functional; summary of the method: as §2
[36] = organism: Rattus norvegicus; test: Change in body weight of DMBA-induced mammary carcinoma tumor bearing rats at 4 mg dose; assay type: functional; summary of the method: as §3
[37] = organism: Rattus norvegicus; test: Partial remission (%) of DMBA-induced mammary carcinoma tumors in rats at 4 mg dose; assay type: functional; summary of the method: as §5
[38] = organism: Rattus norvegicus; test: Percent unchanged DMBA-induced mammary carcinoma tumors in rats at 4 mg dose; assay type: functional; summary of the method: as §5
[39] = organism: Rattus norvegicus; test: Number of DMBA-induced mammary carcinoma tumors in rats at 4 mg dose; assay type: functional; summary of the method: as §4
[40] = organism: Rattus norvegicus; test: Formation of new DMBA-induced mammary carcinoma tumors in rats at 4 mg dose; assay type: functional; summary of the method: as §4
[41] = organism: Rattus norvegicus; test: Percent progressive DMBA-induced mammary carcinoma tumors in rats at 4 mg dose; assay type: functional; summary of the method: as §5
[42] = organism: Rattus norvegicus; test: Complete remission (%) of DMBA-induced mammary carcinoma tumors in rats at 4 mg dose; assay type: functional; summary of the method: as §4

T1 sequence (O08537 whole entry, looked up): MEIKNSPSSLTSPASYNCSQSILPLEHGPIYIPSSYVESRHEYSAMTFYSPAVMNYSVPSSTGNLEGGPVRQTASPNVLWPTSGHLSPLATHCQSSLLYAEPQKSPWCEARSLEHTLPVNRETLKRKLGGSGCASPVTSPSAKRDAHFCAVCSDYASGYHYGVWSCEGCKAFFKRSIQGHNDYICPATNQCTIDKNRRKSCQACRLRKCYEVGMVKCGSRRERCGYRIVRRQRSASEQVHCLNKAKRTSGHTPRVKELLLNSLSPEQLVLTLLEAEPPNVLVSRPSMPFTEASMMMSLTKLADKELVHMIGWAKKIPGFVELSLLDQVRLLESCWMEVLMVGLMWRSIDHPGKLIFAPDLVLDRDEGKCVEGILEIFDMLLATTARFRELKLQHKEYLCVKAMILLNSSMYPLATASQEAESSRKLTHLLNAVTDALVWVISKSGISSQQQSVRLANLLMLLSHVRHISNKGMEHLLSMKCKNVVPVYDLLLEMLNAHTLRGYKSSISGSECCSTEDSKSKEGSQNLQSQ
T1 sequence (P19785 whole entry, looked up): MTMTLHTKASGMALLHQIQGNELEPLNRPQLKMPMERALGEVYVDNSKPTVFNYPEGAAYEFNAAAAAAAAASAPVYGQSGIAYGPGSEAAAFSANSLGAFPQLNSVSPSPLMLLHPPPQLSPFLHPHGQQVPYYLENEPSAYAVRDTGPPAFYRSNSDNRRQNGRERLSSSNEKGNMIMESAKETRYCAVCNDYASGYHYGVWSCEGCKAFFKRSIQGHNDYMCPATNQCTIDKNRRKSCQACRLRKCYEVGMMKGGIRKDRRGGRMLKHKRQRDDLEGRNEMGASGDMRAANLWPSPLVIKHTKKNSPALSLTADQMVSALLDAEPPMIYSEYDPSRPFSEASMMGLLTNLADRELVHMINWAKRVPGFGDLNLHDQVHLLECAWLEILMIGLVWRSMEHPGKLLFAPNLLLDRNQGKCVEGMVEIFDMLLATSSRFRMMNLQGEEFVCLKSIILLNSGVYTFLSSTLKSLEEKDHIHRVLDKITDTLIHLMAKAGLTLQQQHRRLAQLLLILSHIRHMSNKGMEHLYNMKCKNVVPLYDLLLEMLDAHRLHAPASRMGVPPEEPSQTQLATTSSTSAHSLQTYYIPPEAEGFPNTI

Row | SMILES | Uterotrophic effect [1] | Uterotrophic effect [2] | Uterotrophic effect [3] | Uterotrophic effect [4] | Uterotrophic effect [5] | Change of body weight [9] | Complete remission [12] | Static tumors [14] | No. of tumors [18] | New tumors [20] | Progressed tumors [21] | Anti-uterotrophic effect [26] | Anti-uterotrophic effect [27] | Anti-uterotrophic effect [28] | Anti-uterotrophic effect [29] | inhibition [30] | inhibition [31] | inhibition [32] | inhibition [33] | also measured
1 | CCn1c(-c2ccc(OC(C)=O)cc2)c(C)c2ccc(OC(C)=O)cc21 | 20.8 | 42.4 | 31.6 | 44.8 | 41.5 | -13% | 70% | 2% | 34 | 6 | 5% | – | – | – | – | – | – | – | – | Change of tumor area [6]: -96%; Change of tumor area [7]: -74%; Change of body weight [8]: -15%; Change of tumor area [10]: -100%; Complete remission [11]: 65%; Partial remission [13]: 23%; Static tumors [15]: 15%; Progressed tumors [16]: 9%; No. of tumors [17]: 40; New tumors [19]: 6; Partial remission [22]: 11%
2 | CCc1c(-c2ccc(OC(C)=O)cc2)n(CC)c2cc(OC(C)=O)ccc12 | 25.5 | 44.7 | 36.2 | 46.4 | 45.6 | -13% | 74% | 5% | 36 | 3 | 8% | – | – | – | – | – | – | – | – | Change of tumor area [23]: -95%; Change of tumor area [24]: -100%; Partial remission [25]: 13%
3 | CC(=O)Oc1ccc(-c2c(C)c3ccc(OC(C)=O)cc3n2C)cc1 | 18.2 | – | 18.6 | 24.2 | 21.4 | – | – | – | – | – | – | 31.7 | 32.3 | 34.3 | 38.2 | 33% | 7% | 23% | 31% | –
4 | CCc1c(-c2ccc(OC(C)=O)cc2)n(C)c2cc(OC(C)=O)ccc12 | – | 30 | 13.2 | 20.4 | 16.2 | – | – | – | – | – | – | 34.7 | 47.6 | 33.5 | 48.8 | 52% | 14% | 56% | 17% | Change of tumor area [34]: -88%; Change of tumor area [35]: -100%; Change of body weight [36]: -7%; Partial remission [37]: 29%; Static tumors [38]: 21%; No. of tumors [39]: 18; New tumors [40]: 10; Progressed tumors [41]: 7%; Complete remission [42]: 43%
